Measurements taken from ChEMBL document CHEMBL1125813, “Preparation and anti-HIV activities of aurintricarboxylic acid fractions and analogues: direct correlation of antiviral potency with molecular weight” (J Med Chem, 1991).
≈ marks a conversion by molar mass, not a printed value. Where “and” joins values, the source holds several entries; their conditions need not be identical. Equal entries are not always repeated.

How the values were obtained:
MT4 [1] = test: Inhibitory index for OKT4A mAb binding inhibition in MT-4 cells was determined at a concentration of 20 ug/ml; format: functional, Homo sapiens
Outline: (§1)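 MT-4 cells, 200 000 in 100 µL PBS, exposed to compound for 10–20 s at 20 °C, stained with anti-OKT4A-FITC for 20 min at 4 °C, washed, formaldehyde-fixed and read by flow cytometry. Index = 1 − (MF with compound − MF IgG-FITC control)/(MF OKT4A only − MF IgG-FITC control), from mean fluorescence intensity.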

MT4 [2] = test: Inhibitory index for OKT4A mAb binding inhibition in MT-4 cells was determined at a concentration of 100 ug/ml; format: functional, Homo sapiens; outline: as §1
[3] = Compound was tested for percent of OKT4A positive cells stained with normal mouse IgG-FITC at a concentration of 4 ug/mL; format: functional
Outline: (§2)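 MT-4 cells, 200 000 in 100 µL PBS, exposed to compound for 10–20 s at 20 °C, then stained with anti-OKT4A-FITC for 20 min at 4 °C. Cells washed, fixed in 0.37% formaldehyde and analysed by cytofluorometry. Positive cells are those brighter than control cells stained with normal mouse IgG-FITC, which monitors nonspecific labelling.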

HuT78 [4] = test: Compound was tested for reduce the number of gaint cells in HIV-2 infected HUT-78 cells cocultured with MOLT -4 cells; format: functional, cell-based, Homo sapiens
Outline: (§3)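 HUT-78 cells persistently infected with HIV-1 or HIV-2 cocultured with uninfected MOLT-4 (CD4+) cells alongside compound. Syncytium formation and bystander-cell destruction assessed by flow cytometry. IC50 taken as the concentration cutting giant-cell number by 50%.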

MT4 [5] = test: Inhibitory index for OKT4A mAb binding inhibition in MT-4 cells was determined at a concentration of 0.8 ug/ml; format: functional, Homo sapiens; outline: as §1
[6] = Compound was tested for percent of OKT4A positive cells stained with normal mouse IgG-FITC at a concentration of 20 ug/ml; format: functional; outline: as §2
MT4 [7] = test: Inhibitory index for OKT4A mAb binding inhibition in MT-4 cells was determined at a concentration of 4 ug/ml; format: functional, Homo sapiens; outline: as §1
MT4 [8] = test: Inhibitory concentration for cytopathicity of HIV-1 (HTLV-111B) in MT-4 cells; format: functional, cell-based, Homo sapiens
Outline: (§4)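 MT-4 cells infected with HIV-1 (HTLV-IIIB) or HIV-2 (LAV-2ROD) at 100–500-fold the dose infecting 50% of cells, then cultured with compound. Protection from cytopathicity gives the IC50 (50% inhibitory concentration). Means of at least three experiments.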

[9] = Compound was tested for percent of OKT4A positive cells stained with normal mouse IgG-FITC at a concentration of 100 ug/ml; format: functional; outline: as §2
MT-4 (human) = test: Inhibitory index of HIV-1 binding to MT-4 cells was determined at a concentration of 25 ug/mL
HuT78 [10] = test: Compound was tested for reduce the number of gaint cells in HIV-1 infected HUT-78 cells cocultured with MOLT -4 cells; format: functional, cell-based, Homo sapiens; outline: as §3
MT4 [11] = test: Inhibitory index for OKT4A mAb binding inhibition in MT-4 cells was determined at a concentration of 0.16 ug/ml; format: functional, Homo sapiens; outline: as §1
[12] = Compound was tested for percent of OKT4A positive cells stained with normal mouse IgG-FITC at a concentration of 0.8 ug/ml; format: functional; outline: as §2
[13] = Compound was tested for percent of OKT4A positive cells stained with normal mouse IgG-FITC at a concentration of 0.16 ug/ml; format: functional; outline: as §2
CCRF-CEM = test: Inhibitory concentration for cytopathicity of HIV-1 (HTLV-111B) in CEM cells; format: functional, cell-based, Homo sapiens
Outline: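 CEM cells infected with HIV-1 (HTLV-IIIB) and cultured with compound. Protection from cytopathicity measured by XTT tetrazolium viability assay. IC50 is the concentration giving 50% inhibition. Means of two to four experiments.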

MT4 [14] = test: Inhibitory concentration for cytopathicity of HIV-2 (LAV-2ROD) in MT-4 cells; format: functional, cell-based, Homo sapiens; outline: as §4
MT4 [15] = test: Inhibitory concentration for cell viability in mock-infected MT-4 cells; format: functional, cell-based; conditions: Homo sapiens
Outline: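 MT-4 cells mock-infected and cultured with compound. Viability measured by MTT tetrazolium colorimetric read-out. Value is the 50% cytotoxic concentration. MT-4 data are means of at least three experiments.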

O=C(O)C1=CC(=C(c2ccc(O)c(C(=O)O)c2)c2ccc(O)c(C(=O)O)c2)C=CC1=O [AURINTRICARBOXYLIC ACID]
Activity (MT4 [1]): 0.98
Activity (MT4 [2]): 0.97
Activity [3]: 9.2
IC50 (HuT78 [4]; Homo sapiens, HuT78, read-out: IC50): 4 µg/mL (≈ 9.47 µM)
IC50 (HuT78 [4]; hut78): 4 µg/mL (≈ 9.47 µM)
Activity (MT4 [5]): 0.26
Activity [6]: 1.8
Activity (MT4 [7]): 0.91
IC50 (MT4 [8]): 1.1 µg/mL and 0.5 µg/mL
Activity [9]: 2.7
Inhibitory index (MT-4 (human)): 0.99
IC50 (HuT78 [10]): 4 µg/mL (≈ 9.47 µM)
Activity (MT4 [11]): 0
Activity [12]: 99.2
Activity [13]: 99.5
IC50 (CCRF-CEM; Homo sapiens, CCRF-CEM, read-out: IC50): 2.1 µg/mL (≈ 4.97 µM)
IC50 (CCRF-CEM; ccrf-cem): 1.2 µg/mL (≈ 2.84 µM)
IC50 (MT4 [14]; Homo sapiens, MT4, read-out: IC50): 0.85 µg/mL (≈ 2.01 µM)
IC50 (MT4 [14]; mt4): 1.3 µg/mL (≈ 3.08 µM)
IC50 (MT4 [15]): 280 µg/mL (≈ 663 µM)
